# Results reported in ChEMBL document CHEMBL4190284, “Exploring the Sponge Consortium Plakortis symbiotica-Xestospongia deweerdtae as a Potential Source of Antimicrobial Compounds and Probing the Pharmacophore for Antituberculosis Activity of Smenothiazole A by Diverted Total Synthesis” (J Nat Prod, 2017).
# Assays:
# [1] = system: Mycobacterium tuberculosis; assay: Antitubercular activity against Mycobacterium tuberculosis H37Rv by broth microdilution Alamar blue assay; format: functional
# Procedure, shortened: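 Mtb H37Rv growth was measured by broth microdilution Alamar blue assay (MABA). Percentage inhibition at each concentration gave the MIC, defined as the lowest concentration preventing visible bacterial growth. Rifampicin served as positive control. Values are means of three experiments.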
# [2] = system: A2058; assay: Cytotoxicity against human A2058 cells assessed as reduction in cell viability; format: functional, cell-based
# [3] = system: Vero; assay: Cytotoxicity against African green monkey Vero cells assessed as reduction in cell viability; format: cell-based; details: Chlorocebus sabaeus
# [4] = system: Plasmodium falciparum; assay: Antiplasmodial activity against Plasmodium falciparum W2 assessed as parasite growth inhibition relative to control; format: functional
# [5] = system: DU-145; assay: Cytotoxicity against human DU145 cells assessed as reduction in cell viability; format: functional, cell-based
# [6] = system: Panel NCI-60 (60 carcinoma cell lines); assay: Cytotoxicity against human NCI60 cells assessed as cell growth at 10 uM relative to control; format: cell-based
# Procedure, shortened: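 Single-dose screen at 10 μM across the full NCI 60 cell line panel; read-out was percent cell growth.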
SMILES,MIC [1] [µg/mL],other results
CC1=C(O)[C@@](C)(CCCCC[C@H](C)CCCCc2ccc(O)c(O)c2)OC1=O,> 128,–
CC1=C(O)[C@@](C)(CCCCCCCCCCCCc2ccc(O)cc2)OC1=O,> 128,–
CC1=C(O)[C@@](C)(CCCCC[C@H](C)CCCCc2ccc(O)cc2)OC1=O,> 128,–
C/C(=C\C/C(=C\Cl)Cc1ccccc1)C(=O)N[C@H](C(=O)N1CCC[C@H]1c1nccs1)C(C)C,4.1,IC50 [2]: 20 µM; IC50 [3]: > 128 µg/mL; growth inhibition (GI) [4]: 55%; IC50 [5]: 15 µM
C=C(C/C=C(\C)C(=O)N[C@H](C(=O)N1CCC[C@H]1c1nccs1)C(C)C)Cc1ccccc1,> 128,Activity [6]: > 90%
CO[C@H]1/C=C/O[C@@]2(C)Oc3c(C)c(O)c4c(O)c(c(/C=N/N5CCN(C)CC5)c(O)c4c3C2=O)NC(=O)/C(C)=C\C=C\[C@H](C)[C@H](O)[C@@H](C)[C@@H](O)[C@@H](C)[C@H](OC(C)=O)[C@@H]1C [RIFAMPIN],0.1,–
